# Bioassay records from PubChem BioAssay.
# eIF4E-4G inh: inhibitors of eIF4E and eIF4G interaction in translation initiation | TR-FRET eIF4E-eIF4GI(517-606) binding, 2 h | inhibition, % at 21.7 µM | 220,000 compounds, 0.37% hits | AID 782;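 note: 0% = full FRET control wells and 100% = background wells lacking eIF4GI fragment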
# Target sequence (P63073 whole entry, looked up, the tested form may be a part): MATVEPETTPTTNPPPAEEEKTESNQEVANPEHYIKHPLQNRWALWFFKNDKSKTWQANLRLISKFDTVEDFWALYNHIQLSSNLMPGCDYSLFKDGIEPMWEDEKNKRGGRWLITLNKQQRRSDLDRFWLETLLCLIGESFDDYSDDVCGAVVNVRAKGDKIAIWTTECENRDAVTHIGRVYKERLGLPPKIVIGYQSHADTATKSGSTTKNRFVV
# Target sequence (Q04637 whole entry, looked up, the tested form may be a part): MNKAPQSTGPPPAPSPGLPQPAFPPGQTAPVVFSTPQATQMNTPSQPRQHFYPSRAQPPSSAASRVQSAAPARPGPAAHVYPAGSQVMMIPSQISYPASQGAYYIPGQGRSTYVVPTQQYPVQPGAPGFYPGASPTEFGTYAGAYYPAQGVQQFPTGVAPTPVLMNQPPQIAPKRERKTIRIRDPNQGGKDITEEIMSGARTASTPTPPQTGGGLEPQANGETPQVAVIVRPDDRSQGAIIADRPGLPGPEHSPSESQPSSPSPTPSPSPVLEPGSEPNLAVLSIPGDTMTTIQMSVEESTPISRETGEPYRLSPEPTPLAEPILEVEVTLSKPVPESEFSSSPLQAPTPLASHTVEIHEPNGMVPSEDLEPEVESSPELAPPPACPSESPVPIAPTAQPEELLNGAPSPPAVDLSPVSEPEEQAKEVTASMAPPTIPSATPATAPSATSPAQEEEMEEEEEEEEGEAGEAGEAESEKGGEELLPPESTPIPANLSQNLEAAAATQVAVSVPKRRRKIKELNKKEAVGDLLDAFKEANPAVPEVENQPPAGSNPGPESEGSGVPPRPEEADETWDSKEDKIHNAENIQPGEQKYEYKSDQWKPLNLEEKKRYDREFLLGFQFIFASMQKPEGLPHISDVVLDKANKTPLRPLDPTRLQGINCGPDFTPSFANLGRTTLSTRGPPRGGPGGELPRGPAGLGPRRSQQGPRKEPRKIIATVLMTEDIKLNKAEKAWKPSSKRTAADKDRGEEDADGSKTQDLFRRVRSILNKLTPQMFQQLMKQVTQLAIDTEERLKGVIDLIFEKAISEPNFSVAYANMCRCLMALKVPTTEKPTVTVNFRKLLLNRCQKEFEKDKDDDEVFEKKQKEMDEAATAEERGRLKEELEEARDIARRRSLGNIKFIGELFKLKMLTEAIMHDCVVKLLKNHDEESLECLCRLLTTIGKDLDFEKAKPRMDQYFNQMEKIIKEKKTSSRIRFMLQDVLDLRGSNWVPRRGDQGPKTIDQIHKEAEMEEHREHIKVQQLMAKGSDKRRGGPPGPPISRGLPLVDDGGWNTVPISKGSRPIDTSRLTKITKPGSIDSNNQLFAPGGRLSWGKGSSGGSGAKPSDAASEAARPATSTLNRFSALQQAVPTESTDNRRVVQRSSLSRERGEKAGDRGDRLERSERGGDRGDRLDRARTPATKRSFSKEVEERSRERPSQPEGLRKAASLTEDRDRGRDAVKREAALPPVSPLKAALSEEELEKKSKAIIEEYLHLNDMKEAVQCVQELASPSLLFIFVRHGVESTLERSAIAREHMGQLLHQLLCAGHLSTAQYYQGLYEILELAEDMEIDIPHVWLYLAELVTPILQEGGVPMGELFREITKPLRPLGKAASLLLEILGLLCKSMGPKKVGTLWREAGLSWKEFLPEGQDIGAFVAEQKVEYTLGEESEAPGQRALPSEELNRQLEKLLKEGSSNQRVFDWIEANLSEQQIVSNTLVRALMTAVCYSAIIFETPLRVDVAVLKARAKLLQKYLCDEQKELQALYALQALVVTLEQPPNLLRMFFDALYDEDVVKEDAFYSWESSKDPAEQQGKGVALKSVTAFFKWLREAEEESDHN
# 14-3-3 Bad inh: disrupts binding of bovine 14-3-3 zeta to phospho-Bad peptide. TR-FRET 14-3-3zeta/Dy647-pBad peptide displacement, 1 h. P63103. inhibition, % at 21.7 µM. 220,000 compounds, 0.71% hits;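 active = inhibition above about 70%, limit read from the data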;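 note: 0% = full 14-3-3 plus peptide FRET controls and 100% = background without 14-3-3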
# p47phox inh: p47phox (human) inhibition; 220,000 compounds, 0.53% hits; P14598; p47phox/p22phox peptide binding, fluorescence polarization, 2 h; inhibition, % at 24.7 µM; AID 1274;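 note: 0% = p47phox with labelled peptide and 100% = labelled peptide alone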
# Hck-Nef inh: human Hck-Nef kinase inhibition; P08631; Recombinant Hck-YEEI plus Nef, Z-Lyte FRET kinase assay; inhibition, % at 20 µM; 220,000 compounds, 0.68% hits;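 active = Hck-Nef kinase inhibition above about 50%, limit read from the data; inactive = inhibition below that limit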;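 note: 0% = DMSO with Hck plus Nef and 100% = Hck alone without Nef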
# Diaph act CS: diaphorase activation or chemical reduction counter-screen; Diaphorase/resazurin coupled assay, resorufin fluorescence, 16 min; active compounds read high; 1 = vehicle wells, 0 = NADH-free wells; activation factor at 20 µM; 190,000 compounds, 0.005% hits;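 active = diaphorase activity raised at least twofold by the compound at 20 µM; inactive = activation factor below 2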
#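 Material: bacterial diaphorase enzyme (C. kluyveri); amount: enzyme 0.07 U/mL final; reagent: NADH substrate 0.114 mM plus resazurin dye 0.1 mM, final; doses: single compound dose of 20 µM, 1% DMSO final; timing: 16 min enzyme reaction, ambient temperature; measured by: fluorescence of resorufin, 544 nm excitation, 590 nm emission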
# The depositor's hits bear a star; . = no result shown; [ ] = remark or other dose. An excerpt weighted towards active compounds, which were near 2% of everything screened.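 Rule for the calls, unless noted: active = inhibition above about 30% (limit read from the data); inactive = the rest.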
SMILES,eIF4E-4G inh,14-3-3 Bad inh,p47phox inh,Hck-Nef inh,Diaph act CS
CCN(CC)c1ccc(/C=C2\CCC(/C=C(\C#N)C(=O)Nc3ccccc3F)=C2N2CCOCC2)cc1,1.4,-1.6,119.8*,-14.6,0.8
COCCn1nnnc1C(c1ccccc1)N1CCN(C)CC1 (configuration not stated),-6.0,72.4*,-5.4,0.4,0.9
O=c1c2c(nc3nc(NCc4ccccc4Cl)[nH]n13)CCC2,-4.9,-1.4,-4.8,26.0,0.9
O=C(Nc1ccc(NC(=O)c2cccs2)c(Cl)c1)c1ccco1,-4.5,-7.0,-15.0,18.8,1
Cc1cn2nc(N)c3ccccc3c2n1,0.9,-7.1,-20.7,0.4,0.9
COc1cc(NC(=O)CN2CCN(Cc3ccc4c(c3)OCO4)CC2)cc(OC)c1,3.0,82.5*,5.2,8.0,0.8
COC(=O)c1c(N)n(-c2cc(OC)cc(OC)c2)c2nc3ccccc3nc12,.,.,.,15.5,.
Cc1ccc(C)c(N2CCN(C(=O)C(Cc3ccccc3)n3cccc3)CC2)c1 (configuration not stated),67.2*[fluorescence artefact?],9.4,-5.4,0.9,0.8
CC(C)N=c1scc(-c2ccco2)n1/N=C/c1ccc(O)c(O)c1,-3.4,-1.6,-5.7,1.1,0.4
COc1cc(CN2CCC(C(=O)NC3CCCC3)CC2)ccc1O,-5.2,77.5*,-6.2,1.4,0.8
COCCNC(=O)c1cc2c(=O)n3cccc(C)c3nc2n(Cc2ccncc2)c1=N,-5.0,-1.0,2.8,151.1*,0.9
O=C(NCc1cccnc1)c1cc(-c2cccs2)on1,-1.9,3.8,137.6*,1.8,0.9
Cn1c(SCC(=O)N2CCOCC2)nnc1-c1cccc(NC(=O)c2ccccc2)c1,0.2,11.6,-13.7,2.7,1
COc1ccccc1C1c2[nH]c3ccccc3c2CCN1Cc1ccc(NC(C)=O)s1 (configuration not stated),88.8*,-1.6,-18.6,14.3,.
Cc1cccc(/C=N\Nc2cn[nH]c(=O)c2Cl)c1,0.8,22.1,-12.4,46.0,0.9
CCOc1cc(/C=N/NC(=O)Nc2ccccc2)ccc1O,0.2,-1.3,74.9*,30.8,0.8
Cc1cccc(Oc2ncnc3onc(C)c23)c1C,-3.3,85.3*[fluorescence artefact?],5.0,0.9,0.9
CCc1nn2c(=O)cc(COc3ccc(/C=C4\C(=N)N5N=C(C)SC5=NC4=O)cc3)nc2s1,20.7,22.3,-17.4,75.3*,0.7
COc1ccc(NC(=O)COC(=O)/C=C/c2cnc3ccccc3n2)cc1,5.8,-6.3,-20.1,16.3,0.9
COc1ccc(CNCC(=O)Nc2ccccc2-n2cccc2)cc1,2.0,14.4,-7.2,20.6,0.9
N#CC1=C(N)N(c2ccc(F)cc2)C2=C(C1c1ccc(O)cc1)S(=O)(=O)CC2 (configuration not stated),19.5,-2.5,-36.5,41.8,0.6
CCOc1ccccc1N1CCN(C/C=C/c2ccc(N(C)C)cc2)CC1,2.7,78.2*[fluorescence artefact?],-15.7,-26.3,0.9
CCOc1ccc(C2C(C(=O)Nc3ccc(F)cc3)=C(C)Nc3nc(CCCO)nn32)cc1 (configuration not stated),-0.3,77.1*,-6.9,0.9,0.8
CCc1cc2cc3c(cc2nc1SCC(=O)Nc1cc(C)on1)OCO3,-56.4,82.4*,-3.6,-2.9,1
CC(C)NC(=O)c1cc(-c2cccs2)on1,1.2,70.8*,-8.0,-0.7,1
SMILES,eIF4E-4G inh,14-3-3 Bad inh,p47phox inh,Hck-Nef inh,Diaph act CS
Cc1c(NC(=O)CN2CC(C)OC(C)C2)c(=O)n(-c2ccccc2)n1C (configuration not stated),9.1,85.8*,-1.9,0.1,0.8
CCN(C(=O)C(C)Cl)c1ccccc1 (configuration not stated),0.1,-7.3,2.6,22.2,1
COc1ccc(S(=O)(=O)NCCN2CCOCC2)c2ccccc12,3.7,-6.5,-23.5,3.3,0.9
COc1cc(NC(=O)C(C)C)ccc1NC(=O)c1ccco1,5.9,-1.9,124.7*,-0.3,0.8
Cc1cc(C)nc(SCc2ccc(C(=O)NNC(=O)Nc3cccc(Cl)c3)cc2)n1,13.1,93.9*,31.9*,31.8,0.9
CC1CC(C)CN(S(=O)(=O)N2CCC(C(=O)NCCC3=CCCCC3)CC2)C1 (configuration not stated),0.3,0.8,3.7,22.3,1
CC(C)Cn1c(N)c(C(=O)COC(=O)c2cnc(Cl)c(Cl)c2)c(=O)n(C)c1=O,-6.9,2.5,0.8,13.8,1
Cc1c(C(=O)N2CCOCC2)cc(C(C)(C)C)n1-c1ccccc1,1.0,-3.5,-11.1,2.0,.
CCc1ccc(CN2CCN(S(=O)(=O)Cc3ccccc3)CC2)cc1,7.0,78.6*,-8.8,1.3,0.9
N#C/C(=C\C1=C(N2CCOCC2)C(=C\c2ccc(Cl)cc2)/CC1)C(=O)Nc1ccccc1F,6.7,73.3*[fluorescence artefact?],-254.1,13.1,1
CC1CCc2nn(CC(=O)N3CCCCCC3)cc2C1 (configuration not stated),77.0*[fluorescence artefact?],-4.8,-17.8,-3.9,1
Cc1cc(S(=O)(=O)n2ccnc2)c(Cl)cc1Cl,-3.1,4.7,-6.7,20.7,.
COc1ccc(S(=O)(=O)N2CCN(Cc3c[nH]c4ccccc34)CC2)cc1,-7.4,-9.3,-10.6,3.8,0.8
CN1CCN(CC(=O)NC2CCCCC2)CC1,-0.1,71.0*,-1.7,-0.9,0.9
Cc1cccc(C(=O)N[C@H](C(=O)OCC(=O)NC2CCS(=O)(=O)C2)C(C)C)c1 (some centres not stated),-4.0,-2.8,0.1,1.6,1
CCOc1ccc(NC(=O)CNC(=O)c2ccc([N+](=O)[O-])cc2)cc1,-1.6,-20.9,-0.3,46.8,0.9
COc1ccc(-n2nc(C(=O)Nc3nc4ccc(OC)cc4s3)c3ccccc3c2=O)cc1,-6.0,48.3,38.3*,1.6,0.8
CCOc1ccccc1NC(=O)C(=O)N/N=C/c1cc(Br)ccc1O,-0.1,-10.9,-25.2,13.1,1
Cc1c2cnn(CC(=O)Nc3c(F)c(F)cc(F)c3F)c(=O)c2c(C)n1Cc1ccccc1F,31.8*,16.7,-59.7,51.8*,0.8
O=C(Nc1ccncc1)c1ccccc1-c1ccccc1,-3.9,-1.2,-0.4,-8.1,0.8
CCOC(=O)C1=C(Cc2ccc(OC)cc2)C(=O)c2ccccc2C1=O,2.8,-15.5,92.7*,-8.3,0.7
COc1cc(NC2c3ncccc3C(=O)N2Cc2ccco2)cc(OC)c1 (configuration not stated),1.0,82.4*,-2.1,4.0,0.9
CCn1c(=O)c2c(nc3n2CCN3c2ccccc2)n(C)c1=O,1.3,0.0,-6.3,9.0,1.1
CCOc1cc(/C=N/NC(=O)c2cc(C)n(-c3ccc(F)cc3)c2C)ccc1O,0.0,4.1,-14.1,-0.2,.
Cc1ccc(NC(=O)Cn2cccc2)cc1C,-0.2,-2.8,-5.5,0.1,1
CCc1ccc(C(=O)CSc2nc(C)cc(=O)[nH]2)cc1,2.8,4.1,0.7,11.3,1
CC1CCCN(C2=C(NS(=O)(=O)c3ccc(Cl)cc3)C(=O)c3ccccc3C2=O)C1 (configuration not stated),1.5,5.8,50.4*,2.6,0.8
Cc1ccc2ncnc(Oc3ncccc3NC(=O)C(C)(C)C)c2c1,1.1,-0.2,-7.1,0.3,.
